Experimental data reported in ChEMBL document CHEMBL3739379, “Anti-Candida activity and cytotoxicity of a large library of new N-substituted-1,3-thiazolidin-4-one derivatives” (Eur J Med Chem, 2016).
Converted amounts (≈) assume the structure as drawn.

Key:
Format in all cases: functional
Staphylococcus aureus = assay: Antibacterial activity against Staphylococcus aureus after 18 to 22 hrs by broth microdilution method
Outline: (§1)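 Broth microdilution per NCCLS in Mueller-Hinton II broth; isolates subcultured for purity. Compounds dissolved in DMSO, serial dilutions 256 to 0.5 µg/mL; inoculum 10^5/mL. Controls: organism without compound, medium only. Incubation 18 to 22 h at 35 °C. MIC is the lowest concentration giving complete growth inhibition, read by unaided eye.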

Staphylococcus warneri = assay: Antibacterial activity against Staphylococcus warneri after 18 to 22 hrs by broth microdilution method; outline: as §1
Enterococcus faecalis = assay: Antibacterial activity against […] faecalis after 18 to 22 hrs by broth microdilution method; outline: as §1
[1] = test system: Staphylococcus haemolyticus; assay: Antibacterial activity against Staphylococcus haemolyticus after 18 to 22 hrs by broth microdilution method; outline: as §1
Escherichia coli = assay: Antibacterial activity against Escherichia coli at after 18 to 22 hrs by broth microdilution method; outline: as §1
Proteus mirabilis = assay: Antibacterial activity against Proteus mirabilis after 18 to 22 hrs by broth microdilution method; outline: as §1
Enterobacter sp. = assay: Antibacterial activity against Enterobacter sp. after 18 to 22 hrs by broth microdilution method; outline: as §1
Klebsiella oxytoca = assay: Antibacterial activity against Klebsiella oxytoca after 18 to 22 hrs by broth microdilution method; outline: as §1
Candida albicans = assay: Antifungal activity against Candida albicans clinical isolate after 24 hrs by sabouraud dextrose broth based microdilution method
Outline: (§2)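 Clinical isolates identified by conventional methods and subcultured for purity. Broth microdilution per NCCLS in Sabouraud dextrose broth; compounds dissolved in DMSO and serially diluted; inoculum 10^3/mL. Controls: fungi without compound, medium only. Incubated 24 h at 37 °C. MIC is the lowest concentration with complete growth inhibition by unaided eye. Values are geometric means over isolates per species.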

Nakaseomyces glabratus = assay: Antifungal activity against Candida glabrata clinical isolate after 24 hrs by sabouraud dextrose broth based microdilution method; outline: as §2
Candida tropicalis = assay: Antifungal activity against Candida tropicalis clinical isolate after 24 hrs by sabouraud dextrose broth based microdilution method; outline: as §2
Pichia kudriavzevii = assay: Antifungal activity against Candida krusei clinical isolate after 24 hrs by sabouraud dextrose broth based microdilution method; outline: as §2
Candida parapsilosis = assay: Antifungal activity against Candida parapsilosis clinical isolate after 24 hrs by sabouraud dextrose broth based microdilution method; details: Lodderomyces parapsilosis; outline: as §2
[Candida] sake = Antifungal activity against Candida sake clinical isolate after 24 hrs by sabouraud dextrose broth based microdilution method; details: Fermentozyma sake; outline: as §2

| Structure (SMILES) | MIC (Staphylococcus aureus) [µg/mL] | MIC (Staphylococcus warneri) [µg/mL] | MIC (Enterococcus faecalis) [µg/mL] | MIC [1] [µg/mL] | MIC (Escherichia coli) [µg/mL] | MIC (Proteus mirabilis) [µg/mL] | MIC (Enterobacter sp.) [µg/mL] | MIC (Klebsiella oxytoca) [µg/mL] | MIC (Candida albicans) [µg/mL] | MIC (Nakaseomyces glabratus) [µg/mL] | MIC (Candida tropicalis) [µg/mL] | MIC (Pichia kudriavzevii) [µg/mL] | MIC (Candida parapsilosis) [µg/mL] | MIC ([Candida] sake) [µg/mL] |
| --- | --- | --- | --- | --- | --- | --- | --- | --- | --- | --- | --- | --- | --- | --- |
| CCCC/C(CC)=N/N=C1\SCC(=O)N1Cc1cccc2ccccc12 | > 256 | > 256 | > 256 | > 256 | > 256 | > 256 | > 256 | > 256 | 2 (≈ 5.44 µM) | 8 (≈ 21.8 µM) | 2 (≈ 5.44 µM) | 16 (≈ 43.5 µM) | 16 (≈ 43.5 µM) | 2 (≈ 5.44 µM) |
| O=C1c2ccccc2C(=O)N1CN1C(=O)CS/C1=N\N=C1CCCCCCC1 | > 256 | > 256 | > 256 | > 256 | > 256 | > 256 | > 256 | > 256 | 4 (≈ 10 µM) | 32 (≈ 80.3 µM) | 8 (≈ 20.1 µM) | 4 (≈ 10 µM) | 4 (≈ 10 µM) | 4 (≈ 10 µM) |
| CCCC/C(CC)=N/N=C1\SCC(=O)N1CN1C(=O)c2ccccc2C1=O | > 256 | > 256 | > 256 | > 256 | > 256 | > 256 | > 256 | > 256 | 4 (≈ 10.3 µM) | 16 (≈ 41.4 µM) | 2 (≈ 5.17 µM) | 32 (≈ 82.8 µM) | 8 (≈ 20.7 µM) | 2 (≈ 5.17 µM) |
| CC1CCCC/C1=N\N=C1/SCC(=O)N1Cc1ccc([N+](=O)[O-])cc1 (centres undefined) | > 256 | > 256 | > 256 | > 256 | > 256 | > 256 | > 256 | > 256 | 16 (≈ 44.4 µM) | 32 (≈ 88.8 µM) | 4 (≈ 11.1 µM) | 2 (≈ 5.55 µM) | 16 (≈ 44.4 µM) | 4 (≈ 11.1 µM) |
| CCC/C(C)=N/N=C1\SCC(=O)N1CN1C(=O)c2ccccc2C1=O | > 256 | > 256 | > 256 | > 256 | > 256 | > 256 | > 256 | > 256 | 2 (≈ 5.58 µM) | 2 (≈ 5.58 µM) | 4 (≈ 11.2 µM) | 2 (≈ 5.58 µM) | 2 (≈ 5.58 µM) | 4 (≈ 11.2 µM) |
| CCC/C(C)=N/N=C1\SCC(=O)N1Cc1cccc2ccccc12 | > 256 | > 256 | > 256 | > 256 | > 256 | > 256 | > 256 | > 256 | 2 (≈ 5.89 µM) | 2 (≈ 5.89 µM) | 64 (≈ 189 µM) | 2 (≈ 5.89 µM) | 2 (≈ 5.89 µM) | 16 (≈ 47.1 µM) |
| O=C1CS/C(=N\N=C\c2ccc3c(c2)OCO3)N1Cc1cccc2ccccc12 | > 256 | > 256 | > 256 | > 256 | > 256 | > 256 | > 256 | > 256 | 8 (≈ 19.8 µM) | 4 (≈ 9.91 µM) | 16 (≈ 39.7 µM) | 8 (≈ 19.8 µM) | 16 (≈ 39.7 µM) | 8 (≈ 19.8 µM) |
| O=C1c2ccccc2C(=O)N1CN1C(=O)CS/C1=N\N=C\c1cccc2ccccc12 | > 256 | > 256 | > 256 | > 256 | > 256 | > 256 | > 256 | > 256 | 256 (≈ 597 µM) | 16 (≈ 37.3 µM) | 128 (≈ 299 µM) | 128 (≈ 299 µM) | 128 (≈ 299 µM) | 128 (≈ 299 µM) |
| CC(=O)N1CCN(c2ccc(OCC3COC(Cn4ccnc4)(c4ccc(Cl)cc4Cl)O3)cc2)CC1 (centres undefined) [KETOCONAZOLE] | – | – | – | – | – | – | – | – | 2 (≈ 3.76 µM) | 2 (≈ 3.76 µM) | 2 (≈ 3.76 µM) | 4 (≈ 7.53 µM) | 2 (≈ 3.76 µM) | 4 (≈ 7.53 µM) |
| Clc1ccc(COC(Cn2ccnc2)c2ccc(Cl)cc2Cl)c(Cl)c1 (centres undefined) [MICONAZOLE] | – | – | – | – | – | – | – | – | 2 (≈ 4.81 µM) | 4 (≈ 9.61 µM) | 2 (≈ 4.81 µM) | 4 (≈ 9.61 µM) | 4 (≈ 9.61 µM) | 2 (≈ 4.81 µM) |
| CC/C(C)=N/N=C1\SCC(=O)N1Cc1cccc2ccccc12 | > 256 | > 256 | > 256 | > 256 | > 256 | > 256 | > 256 | > 256 | 2 (≈ 6.15 µM) | 2 (≈ 6.15 µM) | 128 (≈ 393 µM) | 2 (≈ 6.15 µM) | 2 (≈ 6.15 µM) | 2 (≈ 6.15 µM) |
| O=C1CS/C(=N\N=C\c2ccc3c(c2)OCO3)N1Cc1ccc([N+](=O)[O-])cc1 | > 256 | > 256 | > 256 | > 256 | > 256 | > 256 | > 256 | > 256 | 256 (≈ 643 µM) | 32 (≈ 80.3 µM) | 16 (≈ 40.2 µM) | 8 (≈ 20.1 µM) | 16 (≈ 40.2 µM) | 16 (≈ 40.2 µM) |
| Clc1ccccc1C(c1ccccc1)(c1ccccc1)n1ccnc1 [CLOTRIMAZOLE] | – | – | – | – | – | – | – | – | 2 (≈ 5.8 µM) | 2 (≈ 5.8 µM) | 2 (≈ 5.8 µM) | 2 (≈ 5.8 µM) | 2 (≈ 5.8 µM) | 2 (≈ 5.8 µM) |
| CC(C)(O/N=C(\C(=O)N[C@@H]1C(=O)N2C(C(=O)[O-])=C(C[n+]3ccccc3)CS[C@H]12)c1csc(N)n1)C(=O)O [CEFTAZIDIME] | 2 (≈ 3.66 µM) | 4 (≈ 7.32 µM) | 4 (≈ 7.32 µM) | 4 (≈ 7.32 µM) | 4 (≈ 7.32 µM) | 8 (≈ 14.6 µM) | 8 (≈ 14.6 µM) | 8 (≈ 14.6 µM) | – | – | – | – | – | – |
| C[C@@H]1[C@H](O)[C@@H](C)/C=C/C=C/C=C/C=C/C=C/C=C/C=C/[C@H](O[C@@H]2O[C@H](C)[C@@H](O)[C@H](N)[C@@H]2O)C[C@@H]2O[C@](O)(C[C@@H](O)C[C@@H](O)[C@H](O)CC[C@@H](O)C[C@@H](O)CC(=O)O[C@H]1C)C[C@H](O)[C@H]2C(=O)O [AMPHOTERICIN B] | – | – | – | – | – | – | – | – | 4 (≈ 4.33 µM) | 4 (≈ 4.33 µM) | 2 (≈ 2.16 µM) | 4 (≈ 4.33 µM) | 2 (≈ 2.16 µM) | 2 (≈ 2.16 µM) |
| Clc1ccc(C(Cn2ccnc2)OCc2ccsc2Cl)c(Cl)c1 (centres undefined) [TIOCONAZOLE] | – | – | – | – | – | – | – | – | 8 (≈ 20.6 µM) | 4 (≈ 10.3 µM) | 8 (≈ 20.6 µM) | 8 (≈ 20.6 µM) | 8 (≈ 20.6 µM) | 4 (≈ 10.3 µM) |
| OC(Cn1cncn1)(Cn1cncn1)c1ccc(F)cc1F [FLUCONAZOLE] | – | – | – | – | – | – | – | – | 2 (≈ 6.53 µM) | 2 (≈ 6.53 µM) | 2 (≈ 6.53 µM) | 2 (≈ 6.53 µM) | 2 (≈ 6.53 µM) | 2 (≈ 6.53 µM) |
